Assay outcomes (PubChem BioAssay)
STK33 kinase inh: inhibitors of human STK33 kinase | Q9BYT3 | purified STK33, MBP phosphorylation, ADP-Glo luminescence | inhibition, % at 10 µM | actives 0.073% (n = 320,000) | AID 2661;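 active = inhibition at or above 25%, using the most active replicate where run in duplicate; inactive = inhibition below 25%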
Dyrk1A ADPGlo: blocks rat Dyrk1A kinase activity; ADP-Glo luminescence, NFATc1 peptide; actives 0.43% (n = 310,000); AID 504441; inhibition, % at 12.5 µM; Q63470; in the data active = inhibition above about 50%;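 also: plate controls were vehicle with enzyme for no effect and no enzyme for full effect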
Rin1-Abl PPI inh: inhibitors of human Rin1-Abl protein interaction. P00519+Q13671. TR-FRET Rin1/Abl binding, biochemical. inhibition, % at 7.35 µM. actives 0.4% (n = 360,000); in the data active = inhibition above about 5%, passing the limit was not always enough
GSK3beta inhib: human GSK3beta kinase inhibition | P49841 | GST-GSK3beta kinase, ADP-Glo luminescence, 60 min; active compounds read low | activity score (negative = inhibition), % at 10 µM | actives 0.038% (n = 300,000) | AID 2097;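 active = more than half of replicate wells score below -50%, meaning over 50% inhibition versus plate controls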;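 also: 0% = median DMSO wells and -100% = median GW8510 positive control wells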
Target sequence (P49841 whole entry, looked up): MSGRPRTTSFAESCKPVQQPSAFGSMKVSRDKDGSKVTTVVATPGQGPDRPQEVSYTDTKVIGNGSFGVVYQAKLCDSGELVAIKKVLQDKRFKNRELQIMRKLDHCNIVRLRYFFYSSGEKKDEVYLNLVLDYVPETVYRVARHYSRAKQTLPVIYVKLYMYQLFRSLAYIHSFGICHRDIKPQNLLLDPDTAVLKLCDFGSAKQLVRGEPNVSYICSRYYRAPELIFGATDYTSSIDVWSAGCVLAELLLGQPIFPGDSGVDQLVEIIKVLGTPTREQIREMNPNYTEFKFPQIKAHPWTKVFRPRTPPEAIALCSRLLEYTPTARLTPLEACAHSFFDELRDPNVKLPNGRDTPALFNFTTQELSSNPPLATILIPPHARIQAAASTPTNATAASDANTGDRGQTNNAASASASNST
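test system = GST-tagged human GSK3beta kinase, cell-free | reagent = 25 µM ATP with peptide substrate | dosing = one dose of 10 µM per compound | schedule = 60 min reaction, RT | detection = luminescent ADP-Glo measurement of ADP formed | control set = DMSO neutral wells and GW8510 at 20 µM as positive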
Arrestin-AP2 inh: blocks beta-arrestin peptide binding to AP2 adaptin; FITC-arrestin peptide / GST-AP2 beads, flow cytometry; AP2 beta2 appendage carries R879A mutation; actives 0.31% (n = 340,000); AID 504490; inhibition, % at 10 µM;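 active = inhibition above a set limit, near 3 SD of compounds lacking own fluorescence, cut at about 54% in these data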;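 also: plate controls were DMSO wells for no effect and 5 µM unlabelled arrestin peptide for full effect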
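system = GST-tagged AP2 beta2-adaptin appendage (R879A) on 4 µm glutathione beads | reagent = FITC-labelled arrestin peptide probe, 50 nM final | schedule = compound with beads 12 min RT, then probe 1 h RT | signal = HyperCyt-sampled flow cytometry, FL1 channel, ex 488/em 535 nm | read-out = percent response from loss of bead-bound FITC fluorescence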
GSK3A inh: inhibitors of human GSK-3 alpha kinase | P49840 | ADP-Glo luminescence, 60 min | inhibition, % at 10 µM | actives 0.1% (n = 320,000) | AID 2650;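 active = more than half of replicates show inhibition above 20%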;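 also: GST-tagged GSK-3 alpha with peptide substrate and 25 µM ATP; 0% = DMSO neutral wells and 100% = GW8510 positive control wells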
Rin1 Abl conf: Rin1-Abl interaction inhibition confirmation | shares compounds with Rin1-Abl PPI inh | TR-FRET Rin1-Abl binding, purified proteins | inhibition, % at 7.35 µM | actives 49% (n = 1,300)
GFP quencher: counter-screen for Rin1-Abl inhibitors: GFP fluorescence quenchers. shares compounds with Rin1-Abl PPI inh. inhibitors/quenchers counterscreen. inhibition, % at 6.75 µM. actives 8.5% (n = 1,300);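 also: ABL1-eGFP fusion protein alone without its partner RIN1-SBP; 0% = protein with vehicle and 100% = wells lacking protein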
GFP quench dose: GFP fluorescence interference dose response; shares compounds with Rin1-Abl PPI inh; GFP fluorescence interference/quenching counterscreen; IC50, µM; 230 tested, under 10 active; call rule not given here;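 also: ABL1-eGFP fusion protein alone without its RIN1 binding partner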
* hit, by the source's call; · = not tested or not shown. Rows were chosen to be rich in hits. Some 0.99% of all compounds tested hit in one or more screens of this group. Rule as the data show it, unless noted: active = inhibition above about 6.5%; inactive = the rest.

SMILES | STK33 kinase inh | Dyrk1A ADPGlo | Rin1-Abl PPI inh | GSK3beta inhib | Arrestin-AP2 inh | GSK3A inh | Rin1 Abl conf | GFP quencher | others
CCOC(=O)C1CCN(C(=O)c2ccc3c(c2)C(=O)N(c2ccccc2C)C3=O)CC1 | 0 | -4 | 0 | -1 | 1 | 0 | · | ·
OC[C@@H]1CN(Cc2ccc(Cl)cc2)C[C@H](n2cnc3c(NC4CC4)ncnc32)O1 | · | · | 17* | · | · | · | 20* | -4 | GFP quench dose=>68
Cc1ccc(S(=O)(=O)N2CC=C(C(=O)NC3CCCC3)CC2)cc1 | -2 | -1 | 9.4* | 0 | -3 | 0 | 0 | 0
COc1ccc(CN(C)S(=O)(=O)c2nnc(NC(=O)c3cccc(F)c3)s2)cc1 | 0 | 3 | 0 | 2 | -9 | -2 | · | ·
COc1ccccc1C(=O)Nc1c(C(=O)N2CCN(C)CC2)oc2ccccc12 | 1 | -2 | 5 | 0 | 4 | · | · | ·
COc1ccc(-n2nnc3c(=O)n(CC(=O)N4CCCC4)cnc32)cc1 | -1 | -2 | 5.0* | -18 | -3 | 1 | -2 | 0
CCc1nc2ccc(C(=O)NCCCN3CCCC3=O)cn2c1N(C)Cc1ccc(OC)cc1 | · | · | -4 | · | · | · | · | ·
CCOC(=O)C1CCN(Cc2oc(CO)cc(=O)c2O)CC1 | -1 | -1 | 14* | 1 | 0 | -1 | -1 | 0
O=Cc1cn(CCOc2ccccc2F)c2ccccc12 | 0 | 41 | -1 | -2 | -11 | -1 | · | ·
CC(=O)NS(=O)(=O)c1ccc(NS(=O)(=O)c2ccc3ccccc3c2)cc1 | -3 | 1 | -3 | 2 | -6 | -4 | · | ·
COc1ccc(NC(=O)/C(C#N)=C/c2ccc(-c3ccccc3C(=O)O)o2)cc1 | 3 | 7 | -1 | 2 | 2 | -3 | · | ·
Cc1cc(-c2nn(-c3ccccc3F)cc2CN2CCCC(O)C2)c(C)s1 (configuration not stated) | -1 | 5 | 5.7* | 2 | -5 | -1 | 1 | 0
COc1cc2c(cc1OC)C(C)N(C(=O)c1ccc(Br)o1)CC2 (configuration not stated) | -1 | -5 | 11* | -28 | 12 | -2 | 5 | 2
CCCC(=O)NC(c1ccccc1OC)c1ccc2cccnc2c1O (configuration not stated) | 0 | 0 | 7.0* | -3 | 16 | -1 | 5 | 3
C=CCN1C(=O)/C(=C2/Sc3ccccc3N2C)SC1=Nc1c(C)n[nH]c1C | 0 | -6 | -1 | -1 | 6 | -1 | · | ·
CCOC(=O)C1=C(COC(=O)CNC(=O)c2ccccc2F)NC(=O)NC1C (configuration not stated) | 0 | 10 | 2 | -11 | 27 | 0 | · | ·
Cc1ccccc1-n1c(SCC(=O)NC2CC2)nc2ccccc2c1=O | · | · | 10* | · | · | · | 0 | 0
O=C(Cc1ccc(NC(=O)C2CCN(C(=O)C3CCCC3)CC2)cc1)Nc1cccc(C(=O)N2CCCCC2)c1 | · | 0 | 17* | · | 1 | · | 17* | 0 | GFP quench dose=>68
Cc1cc(N2CCOCC2)nc(SCC(=O)c2ccc(Cl)cc2)n1 | 0 | 10 | 15* | 3 | -4 | · | 15* | -1
O=C1C(=O)N(CCCN2CCOCC2)C(c2ccc([N+](=O)[O-])cc2)/C1=C(/O)c1ccc2c(c1)OCO2 (configuration not stated) | -1 | -5 | 0 | 1 | -7 | -3 | · | ·
O=C(NC1CCCC1)c1ccc(CS(=O)Cc2ccccc2Cl)o1 (configuration not stated) | -1 | -6 | 18* | 0 | 13 | 2 | 0 | 0
Cc1cccc(C(=O)N/N=C/c2ccccn2)c1 | 0 | · | 1 | 1 | 11 | 3 | · | ·
C#CCO[C@@H]1C[C@H](n2ccc(NC(=O)c3ccccc3)nc2=O)O[C@@H]1CO | 0 | 1 | 10* | -1 | -1 | 2 | 5 | 1
